Assay results: paper PMC9574854 (Journal of Medicinal Chemistry, 2022)

Assays:
PfGSK3 = target: T1, PfGSK3 (Plasmodium falciparum, UniProt O77344); test: KinaseSeeker split luciferase assay on PfGSK3; assay type: biochemical; details: screen at 1 μM
T1 sequence (O77344 1-440): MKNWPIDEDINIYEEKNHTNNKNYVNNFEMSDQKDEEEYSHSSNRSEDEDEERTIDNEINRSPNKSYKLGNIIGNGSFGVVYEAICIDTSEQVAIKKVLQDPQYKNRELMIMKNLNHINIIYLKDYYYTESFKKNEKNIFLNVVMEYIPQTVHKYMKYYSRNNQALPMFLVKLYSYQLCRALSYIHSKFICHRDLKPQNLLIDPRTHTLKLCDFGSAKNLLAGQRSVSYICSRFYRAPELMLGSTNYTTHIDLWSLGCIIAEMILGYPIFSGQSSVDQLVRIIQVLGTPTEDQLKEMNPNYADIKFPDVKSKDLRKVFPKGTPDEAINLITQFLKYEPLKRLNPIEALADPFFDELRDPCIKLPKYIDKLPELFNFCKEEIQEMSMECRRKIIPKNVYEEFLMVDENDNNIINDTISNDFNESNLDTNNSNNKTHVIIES
In short: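 Split-luciferase binding assay: lysate with Cfluc-PfGSK3 fusion plus Fos-Nfluc, incubated 2 h with test compound in DMSO (or DMSO control) and a kinase-specific probe. Luminescence was read immediately after luciferin reagent. % inhibition = (control − sample)/control × 100. Compounds were first counter-screened against split luciferase, then screened at 1 μM.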

PfPK6 = target: T2, PfPK6 (Plasmodium falciparum, UniProt Q8IDW1); test: KinaseSeeker split luciferase assay on PfPK6; assay type: biochemical; details: compared to IKK16
T2 sequence (Q8IDW1 1-305): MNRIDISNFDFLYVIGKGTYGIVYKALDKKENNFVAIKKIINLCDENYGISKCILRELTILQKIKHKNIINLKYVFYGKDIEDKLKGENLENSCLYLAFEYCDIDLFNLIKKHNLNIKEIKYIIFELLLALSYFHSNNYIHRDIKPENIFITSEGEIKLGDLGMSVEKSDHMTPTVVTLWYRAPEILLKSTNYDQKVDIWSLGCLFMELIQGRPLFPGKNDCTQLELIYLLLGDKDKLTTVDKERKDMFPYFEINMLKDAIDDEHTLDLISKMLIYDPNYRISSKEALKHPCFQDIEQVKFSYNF

[1] = HepG2 CellTiter-Glo cytotoxicity assay; assay type: cell-based, human; details: human, HepG2 cells
In short: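 HepG2 cells were grown in DMEM with 10% FBS, 1% NEAA and 1% L-glutamine, without antibiotics. They were seeded at 4000 cells/well and left overnight at 37 °C, 5% CO₂. Test compound was added at 200 nM or 2 μM, in quadruplicate, with DMSO held constant, for 48 h. Viability was read by CellTiter-Glo 2 luminescence. % viability is the average of two experiments.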

activity on PfGSK3, in words (PfGSK3): abolished activity
fold increase in potency on PfPK6 (PfPK6): ~3 fold
SMILES: c1ccc2sc(-c3ccnc(Nc4ccc(CN5CCC(N6CCCC6)CC5)cc4)n3)cc2c1 [Compound 12, 4-(Benzo[b]thiophen-2-yl)-N-(4-((4-(pyrrolidin-1-yl)piperidin-1-yl)methyl)phenyl)pyrimidin-2-amine]
viability at 48 h, 200 nM [1]: 100%
